Experimental findings from ChEMBL document CHEMBL2417509, “Synthesis and biological evaluation of prodigiosene conjugates of porphyrin, estrone and 4-hydroxytamoxifen” (2013) are described below.

Each structure is given as a SMILES string. Calls of active or inactive are those of the source. The calls are words filed in the database; no cut-off is given here.

For this test, the system named is MCF7. The test is described as follows: Cytotoxicity against human ER positive MCF7 cells assessed as cell viability at 1 uM after 72 hrs by MTT assay. It counts as functional, cell-based. The method in brief:
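Lines kept in DMEM with 10% fetal bovine serum and 1% penicillin/streptomycin at 37 °C, 5% CO2. Compound applied at 1 µM for 72 h, then standard MTT reduction read-out. Viability given as mean percentage of formazan formed by treated cells relative to mock-treated cells (0.1% DMSO). Run in quadruplicate, standard error, Student's t-test.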
On the technique in general: Tetrazolium assays rely on reduction of a dye to a coloured formazan, in cell work by metabolically active cells.

`COc1cc(-c2ccc[nH]2)[nH]c1/C=C1\N=C(C)C(C(=O)CCCCC(=O)Oc2ccc3c(c2)CC[C@@H]2[C@@H]3CC[C@]3(C)C(=O)CC[C@@H]23)=C1C`: the result was inactive.
For `COc1cc(-c2ccc[nH]2)[nH]c1/C=C1\N=C(C)C(C(=O)CCCCCCCCC(=O)Oc2ccc3c(c2)CC[C@@H]2[C@@H]3CC[C@]3(C)C(=O)CC[C@@H]23)=C1C` the value was “inactive”.
